Assay results from PMC3558928 (Chemistry & biology, 2013).
One block for each molecule: values may come before it.

Legend:
BLM^full-length = BLM^full-length (Homo sapiens, UniProt P54132); assay: Gel-based DNA unwinding assay, forked duplex, full-length BLM; assay type: biochemical
WRN^short (WRN^500–946) = WRN^short (WRN^500–946) (Homo sapiens, UniProt Q14191); assay: Gel-based DNA unwinding assay, truncated WRN; assay type: biochemical
[1] = biological target: WRN^long (full length WRN) (Homo sapiens, UniProt Q14191); assay: Gel-based DNA unwinding assay, full length WRN; assay type: biochemical
RecQ1 = biological target: T1, RecQ1 (Homo sapiens, UniProt P46063); assay: Gel-based DNA unwinding assay, RECQ1; assay type: biochemical
T1 sequence (P46063 1-649): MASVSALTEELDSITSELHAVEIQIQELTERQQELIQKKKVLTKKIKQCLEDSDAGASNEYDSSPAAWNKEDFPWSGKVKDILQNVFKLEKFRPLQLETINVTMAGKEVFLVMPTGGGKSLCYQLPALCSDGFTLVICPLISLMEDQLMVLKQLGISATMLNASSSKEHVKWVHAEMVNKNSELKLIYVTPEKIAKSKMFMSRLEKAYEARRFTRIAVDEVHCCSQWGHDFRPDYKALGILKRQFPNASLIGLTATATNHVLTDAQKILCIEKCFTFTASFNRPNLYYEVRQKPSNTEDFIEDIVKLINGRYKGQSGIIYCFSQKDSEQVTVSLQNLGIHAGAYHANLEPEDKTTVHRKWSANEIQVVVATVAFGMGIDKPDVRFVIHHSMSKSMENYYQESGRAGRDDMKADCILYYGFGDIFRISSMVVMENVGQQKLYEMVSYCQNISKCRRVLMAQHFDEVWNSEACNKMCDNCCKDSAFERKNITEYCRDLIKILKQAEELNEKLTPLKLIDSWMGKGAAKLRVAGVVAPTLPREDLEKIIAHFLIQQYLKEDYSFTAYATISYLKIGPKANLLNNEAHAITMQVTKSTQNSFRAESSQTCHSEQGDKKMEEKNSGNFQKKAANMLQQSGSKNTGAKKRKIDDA

RecQ5 = RecQ5 (Homo sapiens, UniProt O94762); assay: Gel-based DNA unwinding assay, RECQ5; assay type: biochemical
E. coli UvrD helicase = E. coli UvrD helicase (Escherichia coli, UniProt P03018); assay: Gel-based DNA unwinding assay, UvrD; assay type: biochemical
BLM [2] = biological target: T2, BLM (Homo sapiens, UniProt P54132); assay: ssDNA-dependent ATPase activity of BLM; assay type: biochemical
BLM [3] = biological target: T2, BLM; assay: BLM disruption of D-loop, Holliday junction and G-quadruplex substrates; assay type: biochemical
BLM [4] = biological target: T2, BLM; assay: Electrophoretic mobility shift assay; assay type: binding; details: ssDNA or forked duplex; increasing concentrations
BLM [5] = biological target: T2, BLM; assay: Fluorescence polarization assay of BLM binding to TAMRA-labeled oligonucleotide; details: dilution series; no nucleotide, ADP or ATP
PSNF5 cells [6] = assay: WST-1 proliferation assay, PSNF5; assay type: cell-based, human; details: PSNF5 (BLM+); 24–72 hours
PSNG13 cells [7] = assay: WST-1 proliferation assay, PSNG13; assay type: cell-based, human; details: PSNG13 (BLM−); 24–72 hours
PSNF5 cells [8] = assay: Sister chromatid exchange; assay type: cell-based, human
PSNG13 cells [9] = assay: Sister chromatid exchange; assay type: cell-based, human
Method in brief: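 Stable transfectants of SV40-transformed Bloom syndrome fibroblast line GM08505 were used: PSNF5 (Flag-BLM) and PSNG13 (empty vector). Cells were left untreated or exposed to test compound, with exposures in the 24–72 hr range. Sister chromatid exchanges were scored as frequency per chromosome and number per chromosome.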

PSNF5 cells [10] = assay: Clonogenic survival, sensitization to aphidicolin, PSNF5; assay type: cell-based, human; details: ML216 24 hours before aphidicolin, p<0.01
Method in brief: (§1)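 Isogenic SV40-transformed Bloom syndrome fibroblasts (GM08505 background): PSNF5 stably expresses Flag-tagged BLM, PSNG13 carries empty vector. Cells were exposed to test compound for 24 hr, then aphidicolin was added at graded concentrations for a further 24 hr. Cells were washed and grown in drug-free medium for up to 12 days to form colonies. Survival curves come from three independent experiments (mean, SD).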

PSNG13 cells [11] = assay: Clonogenic survival, sensitization to aphidicolin, PSNG13; assay type: cell-based, human
Method in brief: as §1

PSNF5 cells [12] = assay: γ-H2AX focus formation after mitomycin C, PSNF5; assay type: cell-based, human; details: ML216 and MMC versus MMC alone, p<0.05
PSNG13 cells [13] = assay: γ-H2AX focus formation after mitomycin C, PSNG13; assay type: cell-based, human; details: with or without MMC, p>0.05
WRN^+ and WRN^− cells [14] = assay: Proliferation of WRN+ and WRN− fibroblasts; assay type: cell-based, human
WRN^+ and WRN^− cells [15] = assay: Aphidicolin sensitization of WRN+ and WRN− fibroblasts; assay type: cell-based, human
human cells = assay: Cell cycle checkpoint responses in cells; assay type: cell-based; details: 50µM, 24 hours; data not shown
BLM^636–1298 = BLM^636–1298 (Homo sapiens, UniProt P54132); assay: Fluorescence-quenching qHTS assay of BLM DNA unwinding; assay type: biochemical
Method in brief: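 Quenched-fluorescence unwinding screen used bacterially expressed truncated BLM (residues 636–1298). The forked duplex substrate carries tetramethylrhodamine at the 3' end of one strand and Black Hole Quencher-2 at the 5' end of the complement. ATP-dependent unwinding raises fluorescence. Inhibition is the signal loss relative to DMSO-only controls, run as dose-response (qHTS).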

BLM [16] = biological target: T2, BLM; assay: Traditional helicase assay, radiolabeled forked duplex, PAGE; assay type: biochemical
Method in brief: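 Substrate was gel-purified and dialysed, and its concentration was set by scintillation counting. Reactions held at most 1% DMSO. Unwinding to ssDNA was resolved by PAGE and expressed as percent unwinding against untreated (0%) and heat-denatured (100%) controls. IC50 came from nonlinear regression.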

T2 sequence (P54132 whole entry): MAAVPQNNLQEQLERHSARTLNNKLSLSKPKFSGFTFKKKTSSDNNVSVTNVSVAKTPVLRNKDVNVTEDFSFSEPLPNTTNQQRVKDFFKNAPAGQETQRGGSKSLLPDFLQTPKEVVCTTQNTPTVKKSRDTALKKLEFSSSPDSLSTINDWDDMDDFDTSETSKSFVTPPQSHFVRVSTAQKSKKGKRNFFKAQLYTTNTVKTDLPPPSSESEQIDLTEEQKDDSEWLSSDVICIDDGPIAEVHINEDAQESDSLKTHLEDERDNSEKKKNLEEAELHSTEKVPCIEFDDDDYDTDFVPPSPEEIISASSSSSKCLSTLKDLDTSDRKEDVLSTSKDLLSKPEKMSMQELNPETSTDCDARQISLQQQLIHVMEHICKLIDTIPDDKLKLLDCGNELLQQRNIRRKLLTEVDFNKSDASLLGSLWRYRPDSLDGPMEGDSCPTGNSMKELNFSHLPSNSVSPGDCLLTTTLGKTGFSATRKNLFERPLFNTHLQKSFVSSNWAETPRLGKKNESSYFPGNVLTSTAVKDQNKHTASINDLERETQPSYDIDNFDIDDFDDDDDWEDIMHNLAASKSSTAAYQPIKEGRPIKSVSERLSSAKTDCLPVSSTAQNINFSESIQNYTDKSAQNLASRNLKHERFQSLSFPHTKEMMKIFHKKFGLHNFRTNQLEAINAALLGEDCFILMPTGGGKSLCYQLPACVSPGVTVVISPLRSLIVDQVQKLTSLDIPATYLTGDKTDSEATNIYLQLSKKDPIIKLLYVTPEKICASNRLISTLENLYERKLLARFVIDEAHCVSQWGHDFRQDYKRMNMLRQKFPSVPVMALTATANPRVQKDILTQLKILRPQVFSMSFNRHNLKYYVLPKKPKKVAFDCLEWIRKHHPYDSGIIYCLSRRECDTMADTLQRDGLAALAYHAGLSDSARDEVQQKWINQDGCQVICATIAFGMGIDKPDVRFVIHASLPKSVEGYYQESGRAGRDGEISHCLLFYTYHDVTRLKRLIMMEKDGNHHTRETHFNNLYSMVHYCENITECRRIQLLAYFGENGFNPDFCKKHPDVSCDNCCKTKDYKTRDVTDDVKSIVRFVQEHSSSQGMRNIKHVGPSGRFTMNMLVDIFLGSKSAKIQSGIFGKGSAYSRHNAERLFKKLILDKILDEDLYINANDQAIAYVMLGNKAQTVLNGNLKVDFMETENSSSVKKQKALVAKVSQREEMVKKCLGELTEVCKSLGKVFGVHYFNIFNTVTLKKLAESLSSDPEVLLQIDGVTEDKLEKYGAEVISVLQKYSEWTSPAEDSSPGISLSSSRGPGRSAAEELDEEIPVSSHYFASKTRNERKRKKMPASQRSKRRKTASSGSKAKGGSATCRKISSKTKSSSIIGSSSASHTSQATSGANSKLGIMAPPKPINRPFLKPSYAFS
Sequence of E. coli UvrD helicase (P03018 whole entry): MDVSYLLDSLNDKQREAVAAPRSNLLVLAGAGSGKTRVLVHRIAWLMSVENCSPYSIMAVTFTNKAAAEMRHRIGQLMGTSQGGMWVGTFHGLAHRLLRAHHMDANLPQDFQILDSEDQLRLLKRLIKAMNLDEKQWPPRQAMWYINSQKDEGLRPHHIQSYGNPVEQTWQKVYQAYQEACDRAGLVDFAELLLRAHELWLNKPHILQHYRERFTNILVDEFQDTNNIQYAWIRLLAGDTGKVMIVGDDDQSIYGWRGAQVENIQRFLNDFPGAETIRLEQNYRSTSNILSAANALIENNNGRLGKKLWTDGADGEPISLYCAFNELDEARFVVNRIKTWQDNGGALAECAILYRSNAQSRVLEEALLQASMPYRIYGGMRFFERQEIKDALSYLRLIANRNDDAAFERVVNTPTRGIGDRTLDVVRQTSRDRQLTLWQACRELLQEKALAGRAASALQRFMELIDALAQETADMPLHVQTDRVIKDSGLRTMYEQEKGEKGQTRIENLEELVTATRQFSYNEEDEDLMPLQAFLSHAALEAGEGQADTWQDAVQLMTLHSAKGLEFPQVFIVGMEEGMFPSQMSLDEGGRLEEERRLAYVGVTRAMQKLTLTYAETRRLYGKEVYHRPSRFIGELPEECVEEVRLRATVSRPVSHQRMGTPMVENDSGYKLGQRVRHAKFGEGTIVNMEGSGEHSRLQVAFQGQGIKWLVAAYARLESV
Sequence of RecQ5 (O94762 whole entry): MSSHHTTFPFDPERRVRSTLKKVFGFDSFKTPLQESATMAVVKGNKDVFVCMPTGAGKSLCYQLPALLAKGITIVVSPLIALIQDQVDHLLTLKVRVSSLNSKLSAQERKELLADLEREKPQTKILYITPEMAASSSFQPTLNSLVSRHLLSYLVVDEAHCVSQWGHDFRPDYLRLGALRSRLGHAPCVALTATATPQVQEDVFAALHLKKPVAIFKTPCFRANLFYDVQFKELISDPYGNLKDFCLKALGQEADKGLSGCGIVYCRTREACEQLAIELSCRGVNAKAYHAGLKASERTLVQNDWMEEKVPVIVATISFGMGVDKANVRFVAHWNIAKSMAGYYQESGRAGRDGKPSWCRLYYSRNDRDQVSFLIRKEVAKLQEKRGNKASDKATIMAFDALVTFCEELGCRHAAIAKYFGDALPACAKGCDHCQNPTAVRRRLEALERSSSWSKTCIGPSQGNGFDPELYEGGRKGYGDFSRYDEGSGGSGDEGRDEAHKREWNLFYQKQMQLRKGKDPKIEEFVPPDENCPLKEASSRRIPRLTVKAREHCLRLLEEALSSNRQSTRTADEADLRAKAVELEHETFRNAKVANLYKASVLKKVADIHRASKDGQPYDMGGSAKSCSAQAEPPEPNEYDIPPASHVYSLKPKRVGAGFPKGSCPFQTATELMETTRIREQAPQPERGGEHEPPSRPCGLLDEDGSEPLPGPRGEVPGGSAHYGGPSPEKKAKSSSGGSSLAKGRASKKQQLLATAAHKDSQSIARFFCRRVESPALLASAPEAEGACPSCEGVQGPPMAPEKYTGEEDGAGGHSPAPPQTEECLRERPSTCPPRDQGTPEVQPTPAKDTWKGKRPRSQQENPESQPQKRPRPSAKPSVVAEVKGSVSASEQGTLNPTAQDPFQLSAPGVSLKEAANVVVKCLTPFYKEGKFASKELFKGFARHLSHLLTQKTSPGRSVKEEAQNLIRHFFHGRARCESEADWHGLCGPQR
Sequence of WRN^short (WRN^500–946) (Q14191 500-946): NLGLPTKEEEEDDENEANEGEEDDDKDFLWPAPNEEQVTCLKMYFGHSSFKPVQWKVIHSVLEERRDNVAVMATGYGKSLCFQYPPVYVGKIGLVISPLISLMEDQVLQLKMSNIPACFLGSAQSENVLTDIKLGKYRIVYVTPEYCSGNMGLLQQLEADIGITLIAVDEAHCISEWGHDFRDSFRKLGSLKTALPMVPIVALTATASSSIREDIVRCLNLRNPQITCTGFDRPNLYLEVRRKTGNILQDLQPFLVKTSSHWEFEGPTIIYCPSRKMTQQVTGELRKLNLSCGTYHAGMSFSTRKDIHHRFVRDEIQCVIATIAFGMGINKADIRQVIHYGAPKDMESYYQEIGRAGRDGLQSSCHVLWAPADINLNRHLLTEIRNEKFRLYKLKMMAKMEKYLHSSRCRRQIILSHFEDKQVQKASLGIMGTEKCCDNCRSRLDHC
Sequence of WRN^long (full length WRN) (Q14191 whole entry): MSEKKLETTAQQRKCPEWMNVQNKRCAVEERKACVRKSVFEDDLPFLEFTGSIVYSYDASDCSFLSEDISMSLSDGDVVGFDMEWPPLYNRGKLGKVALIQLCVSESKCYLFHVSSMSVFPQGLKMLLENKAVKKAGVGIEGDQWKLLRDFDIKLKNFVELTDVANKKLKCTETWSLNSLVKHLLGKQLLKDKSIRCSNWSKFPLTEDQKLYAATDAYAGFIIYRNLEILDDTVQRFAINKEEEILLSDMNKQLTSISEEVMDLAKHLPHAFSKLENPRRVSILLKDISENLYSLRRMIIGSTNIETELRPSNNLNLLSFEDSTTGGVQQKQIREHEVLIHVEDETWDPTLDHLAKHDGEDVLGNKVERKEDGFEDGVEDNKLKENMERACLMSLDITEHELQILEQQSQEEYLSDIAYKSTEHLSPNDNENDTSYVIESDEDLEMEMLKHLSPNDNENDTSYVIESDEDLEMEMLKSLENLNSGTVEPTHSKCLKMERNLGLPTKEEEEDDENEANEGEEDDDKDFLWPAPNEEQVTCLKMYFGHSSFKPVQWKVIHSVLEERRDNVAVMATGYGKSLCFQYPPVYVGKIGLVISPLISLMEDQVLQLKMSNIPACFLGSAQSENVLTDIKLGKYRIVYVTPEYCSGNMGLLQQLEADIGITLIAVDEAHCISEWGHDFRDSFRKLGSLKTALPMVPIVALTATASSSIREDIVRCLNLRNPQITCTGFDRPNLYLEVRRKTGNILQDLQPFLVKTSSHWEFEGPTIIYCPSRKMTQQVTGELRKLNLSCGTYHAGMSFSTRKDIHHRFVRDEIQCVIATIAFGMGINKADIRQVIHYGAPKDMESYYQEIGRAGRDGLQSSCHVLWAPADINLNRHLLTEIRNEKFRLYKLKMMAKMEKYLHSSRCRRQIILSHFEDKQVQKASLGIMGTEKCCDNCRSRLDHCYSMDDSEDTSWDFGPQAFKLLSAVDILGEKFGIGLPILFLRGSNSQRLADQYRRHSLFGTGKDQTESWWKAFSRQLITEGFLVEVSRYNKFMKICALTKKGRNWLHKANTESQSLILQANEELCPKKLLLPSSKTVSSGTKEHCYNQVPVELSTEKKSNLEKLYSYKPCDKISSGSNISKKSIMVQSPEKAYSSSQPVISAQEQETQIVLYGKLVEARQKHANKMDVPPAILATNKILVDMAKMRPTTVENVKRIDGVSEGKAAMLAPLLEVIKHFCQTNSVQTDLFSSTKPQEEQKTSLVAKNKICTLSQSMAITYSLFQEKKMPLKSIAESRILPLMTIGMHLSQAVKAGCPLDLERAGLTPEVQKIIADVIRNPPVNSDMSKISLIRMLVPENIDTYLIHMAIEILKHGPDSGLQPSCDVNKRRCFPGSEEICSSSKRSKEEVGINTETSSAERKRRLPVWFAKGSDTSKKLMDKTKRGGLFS
Sequence of BLM^full-length (P54132 whole entry, the tested form may be a part): as the sequence (P54132 whole entry) above

SMILES: O=C(Nc1ccc(F)c(C(F)(F)F)c1)Nc1nnc(-c2ccncc2)s1 [ML216]
- sensitivity of BLM versus WRN (based on IC50 values) (BLM^full-length): 1.7 fold
- IC50 (WRN^short (WRN^500–946)): 12.6 µM
- sensitivity of full length WRN versus WRN^500–946 (based on IC50 values) [1]: 2.5 fold
- IC50 (RecQ1): > 50 µM
- inhibition of helicase activity (RecQ1; at 50 µM): only very modest inhibition
- IC50 (RecQ5): > 50 µM
- inhibition of helicase activity (RecQ5; at 50 µM): only very modest inhibition
- IC50 (E. coli UvrD helicase): > 50 µM
- inhibition of helicase activity (E. coli UvrD helicase; at 50 µM): only very modest inhibition
- mode of inhibition of ATPase activity with respect to ATP (BLM [2]): non-competitive
- inhibition of BLM's G-quadruplex disrupting activity (BLM [3]): only very modest inhibition
- inhibition of disruption of the D-loop substrate (BLM [3]; 50 µM): only at high concentrations
- inhibition of disruption of the Holliday junction substrate (BLM [3]; 50 µM): only at high concentrations
- effect on DNA binding by BLM (EMSA) (BLM [4]): displacement of either ssDNA or forked duplex DNA from a complex with BLM
- effect on DNA binding by BLM (fluorescence polarization) (BLM [5]): inhibits the ability of BLM to bind DNA
- effect on cell proliferation (PSNF5 cells [6]): inhibitor of the proliferation of PSNF5 cells
- effect on cell proliferation (PSNG13 cells [7]): not of PSNG13 cells
- frequency of sister chromatid exchanges (SCEs) (PSNF5 cells [8]): statistically significant increase
- frequency of SCEs, short exposure (PSNF5 cells [8]; present only during the last 8 hours): statistically significant increase in the frequency of SCEs
- frequency of sister chromatid exchanges (SCEs) (PSNG13 cells [9]): not in PSNG13 cells
- sensitivity to aphidicolin (PSNF5 cells [10]): increased the sensitivity
- sensitivity to aphidicolin (PSNG13 cells [11]): no sensitizing effect
- γ-H2AX focus formation (PSNF5 cells [12]): statistically significant reduction
- γ-H2AX focus formation (PSNG13 cells [13]): no significant effect
- inhibition of proliferation, WRN^+ versus WRN^− cells (WRN^+ and WRN^− cells [14]): equally well
- sensitization to aphidicolin, WRN^+ versus WRN^− cells (WRN^+ and WRN^− cells [15]): similarly sensitized both cell types
- cell cycle arrest in G1/S or G2/M (human cells): did not cause cell cycle arrest
- phosphorylation of ATM or ATR targets, including CHK1 and CHK2 (human cells): did not appear to cause phosphorylation

- activity in fluorescence-based screening assay (BLM^636–1298): showed activity
- activity in radioactivity-based helicase assay (BLM [16]): showed activity
SMILES: O=C(Nc1ccc(Cl)c(Cl)c1)Nc1nnc(-c2ccncc2)s1 [MLS000559245]
